Activity calls are given as the source filed them. No cut-off for these calls is given here.
What was measured:
DU-145 [1] = experiment: Induction of apoptosis in human DU145 cells assessed as procaspase-8 activation; format: functional, cell-based
LoVo = experiment: Antiproliferative activity against LoVo cells after 72 hrs by MTT assay; format: functional, cell-based, Homo sapiens; details: Homo sapiens, LoVo, 72 h
In short: (§1)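 Cells cultured with each compound for three days; growth then read by the MTT colorimetric assay and reported as IC50 (µM).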

[2] = Antiproliferative activity against U373MG cells after 72 hrs by MTT assay; format: functional, cell-based, Homo sapiens, U-373MG ATCC; details: Homo sapiens, U373 MG, 72 h; in short: as §1
[3] = molecular target: T1, DNA topoisomerase 1 (Homo sapiens) (UniProt P11387); experiment: Inhibition of human topoisomerase 1 by DNA unwinding test
T1 sequence (whole entry): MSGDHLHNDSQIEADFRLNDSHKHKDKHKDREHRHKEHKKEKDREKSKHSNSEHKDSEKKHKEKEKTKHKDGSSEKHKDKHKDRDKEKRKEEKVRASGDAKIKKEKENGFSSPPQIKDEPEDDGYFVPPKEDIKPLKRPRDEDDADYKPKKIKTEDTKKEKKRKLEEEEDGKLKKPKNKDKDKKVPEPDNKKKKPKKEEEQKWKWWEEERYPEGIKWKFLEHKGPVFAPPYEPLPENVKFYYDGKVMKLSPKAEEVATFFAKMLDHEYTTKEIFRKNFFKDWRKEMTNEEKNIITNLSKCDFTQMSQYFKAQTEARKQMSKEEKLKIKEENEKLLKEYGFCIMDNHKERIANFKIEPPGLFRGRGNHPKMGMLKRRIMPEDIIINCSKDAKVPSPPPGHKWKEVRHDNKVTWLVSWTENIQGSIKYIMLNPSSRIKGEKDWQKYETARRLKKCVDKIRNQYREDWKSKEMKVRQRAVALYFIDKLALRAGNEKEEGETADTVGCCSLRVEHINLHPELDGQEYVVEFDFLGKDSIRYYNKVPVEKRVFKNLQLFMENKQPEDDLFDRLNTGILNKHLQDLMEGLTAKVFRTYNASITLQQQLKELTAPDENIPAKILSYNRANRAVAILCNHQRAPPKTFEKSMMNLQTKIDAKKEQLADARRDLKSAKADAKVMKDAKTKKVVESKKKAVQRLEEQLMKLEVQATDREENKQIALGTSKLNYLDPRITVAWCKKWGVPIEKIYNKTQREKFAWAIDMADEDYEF
In short: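 DNA unwinding assay: relaxed pBR322 plasmid converted to supercoiled form in presence of topoisomerase I; compounds at final 4–32 µM (one up to 15–55 µM); ethidium bromide-stained agarose gels; UC50 taken as concentration shifting relaxed band to midpoint between supercoiled and relaxed states.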

Mus musculus [4] = experiment: Hematotoxicity in B6D2F1 mouse assessed as platelet count at 80 mg/kg, po; format: organism-based; parameters: dose 80 mg/kg, route oral; details: in vivo
PC-3 = experiment: Induction of apoptosis in human PC3 cells assessed as procaspase-9 activation; format: functional, cell-based
In short: (§2)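 PC-3 and DU-145 cells treated over 72 h at 1 and 10 µM, compared with untreated cells. p53, PARP cleavage and procaspase-3/-9 activation assessed by immunoblotting.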

Mus musculus [5] = experiment: Hematotoxicity in B6D2F1 mouse assessed as platelet count at 160 mg/kg, po; format: organism-based; parameters: dose 160 mg/kg, route oral; details: in vivo
Mus musculus [6] = experiment: Hematotoxicity in B6D2F1 mouse assessed as WBC count at 10 mg/kg, iv; format: organism-based; parameters: dose 10 mg/kg, route intravenous; details: in vivo
HCT-15 = experiment: Antiproliferative activity against HCT15 cells after 72 hrs by MTT assay; format: functional, cell-based, Homo sapiens; details: Homo sapiens, HCT-15, 72 h; in short: as §1
L1210 = experiment: Antitumor activity in L1210 cells xenografted B6D2F1 mouse at 20 mg/kg, ip relative to control; format: functional; details: route intraperitoneal
In short: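 Mice grafted with L1210 leukaemia cells on day 0, then dosed i.p. four times weekly on days 1-4 and 8-11. Five mice per group. Outcome is %T/C, the median survival of treated over control. Kruskal-Wallis test followed by Dunn comparisons against control.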

Mus musculus [7] = experiment: Hematotoxicity in B6D2F1 mouse assessed as RBC count at 120 mg/kg, po; format: organism-based; parameters: dose 120 mg/kg, route oral; details: in vivo
DU-145 [8] = experiment: Induction of apoptosis in human DU145 cells assessed as PARP cleavage activation; format: functional, cell-based; in short: as §2
Mus musculus [9] = experiment: Hematotoxicity in B6D2F1 mouse assessed as RBC count at 40 mg/kg, iv; format: organism-based; parameters: dose 40 mg/kg, route intravenous; details: in vivo
A549 = experiment: Antiproliferative activity against A549 cells after 72 hrs by MTT assay; format: functional, cell-based, Homo sapiens; details: Homo sapiens, A549, 72 h; in short: as §1
Mus musculus [10] = experiment: Hematotoxicity in B6D2F1 mouse assessed as RBC count at 80 mg/kg, po; format: organism-based; parameters: dose 80 mg/kg, route oral; details: in vivo
Mus musculus [11] = experiment: Hematotoxicity in B6D2F1 mouse assessed as platelet count at 120 mg/kg, po; format: organism-based; parameters: dose 120 mg/kg, route oral; details: in vivo
DU-145 [12] = experiment: Induction of senescence in human DU145 cells; format: functional, cell-based
In short: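 SA-β-galactosidase staining of PC-3 and DU-145 prostate cancer cells after 72 h at 10 µM; adriamycin 20 nM as positive control; expressed as percentage of positively stained cells.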

CN(C)CCN1C(=O)c2cccc3cc(NC(=O)NC(=O)C(Cl)(Cl)Cl)cc(c23)C1=O
Activity (DU-145 [1]): inactive | IC50 (LoVo): 900 nM | IC50 [2]: 900 nM | UC50 [3]: 40 µM | Activity (Mus musculus [4]): 872 10^3 /uL | Activity (PC-3): inactive | Activity (Mus musculus [5]): 1005 10^3 /uL | Activity (Mus musculus [6]): 3.92 10^3 /uL | IC50 (HCT-15): 900 nM | Activity (L1210): 205% | Activity (Mus musculus [7]): 10.13 10^6 /uL | Activity (DU-145 [8]): inactive | Activity (Mus musculus [9]): 9.1 10^6 /uL | IC50 (A549): 900 nM | Activity (Mus musculus [10]): 9.95 10^6 /uL | Activity (Mus musculus [11]): 977 10^3 /uL | Activity (DU-145 [12]): Active
